How the values were obtained:
Adenosine receptor A2a [1] = molecular target: T1, Adenosine receptor A2a (Homo sapiens, UniProt P29274); experiment: Displacement of [3H]CGS-21680 binding to Adenosine A2 receptor expressed in CHO cells; format: cell-based
Adenosine receptor A2a [2] = molecular target: T1, Adenosine receptor A2a; experiment: Inhibition of [3H]CGS-21680 binding to Adenosine A2A receptor expressed in CHO cells; format: cell-based; parameters: concentration or dose not given beside the values; conditions: concentration not given here
Adenosine receptor A1 = molecular target: T2, Adenosine receptor A1 (Homo sapiens, UniProt P30542); experiment: Displacement of [3H]CHA binding to Adenosine A1 receptor expressed in CHO cells; format: cell-based
T2 sequence (P30542 whole entry): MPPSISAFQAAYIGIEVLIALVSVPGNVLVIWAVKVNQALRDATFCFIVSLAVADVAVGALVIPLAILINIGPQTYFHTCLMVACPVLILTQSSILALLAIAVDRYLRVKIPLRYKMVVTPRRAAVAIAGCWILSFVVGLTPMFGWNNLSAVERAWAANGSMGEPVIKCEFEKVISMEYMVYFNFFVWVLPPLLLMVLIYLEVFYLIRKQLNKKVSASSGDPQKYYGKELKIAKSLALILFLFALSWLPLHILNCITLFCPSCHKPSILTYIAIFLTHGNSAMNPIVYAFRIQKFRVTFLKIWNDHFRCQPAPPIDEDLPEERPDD
Method in brief: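 Human A1-transfected CHO membranes (adenosine deaminase-treated), 50 µg protein, incubated 120 min at 25 °C in 50 mM Tris HCl pH 7.4 with 1 nM [3H]-CHA and 6-8 agonist concentrations; nonspecific binding with 10 µM CHA. Filtration through GF/B filters, scintillation counting; Ki from IC50 via Cheng-Prusoff; geometric mean with confidence limits.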

[3] = molecular target: Adenosine receptors; A1 & A3 (Homo sapiens) (UniProt P30542+P0DMS8); experiment: Ratio of binding affinity for Adenosine A1 and Adenosine A3 receptors; format: protein assay
Adenosine receptor A3 [4] = molecular target: T3, Adenosine receptor A3 (Homo sapiens, UniProt P0DMS8); experiment: Displacement of [125I]AB-MECA binding to Adenosine A3 receptor expressed in CHO cells; format: cell-based
T3 sequence (P0DMS8 whole entry): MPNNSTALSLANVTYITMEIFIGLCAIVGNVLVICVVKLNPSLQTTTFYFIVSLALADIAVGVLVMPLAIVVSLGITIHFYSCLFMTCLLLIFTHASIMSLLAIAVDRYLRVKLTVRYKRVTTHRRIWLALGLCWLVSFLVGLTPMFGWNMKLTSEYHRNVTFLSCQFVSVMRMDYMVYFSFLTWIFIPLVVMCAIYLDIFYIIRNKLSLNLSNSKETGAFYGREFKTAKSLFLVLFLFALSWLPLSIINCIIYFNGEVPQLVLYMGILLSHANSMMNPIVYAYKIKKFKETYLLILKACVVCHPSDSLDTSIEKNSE

Adenosine receptor A3 [5] = molecular target: T3, Adenosine receptor A3; experiment: Inhibition of (10 uM) forskolin-mediated cAMP production in CHO cells expressing human Adenosine A3 receptor; format: functional, cell-based
[6] = molecular target: Adenosine receptors; A2a & A3 (Homo sapiens) (UniProt P0DMS8+P29274); experiment: Ratio of binding affinity for Adenosine A2A and Adenosine A3 receptors; format: protein assay
Method in brief: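 Ki ratio of two competition binding assays on adenosine deaminase-treated membranes of CHO cells expressing human receptors (50 µg protein). […] A3: 1 nM [125I]-AB-MECA, 120 min, 4 °C, duplicates. Filtration read-out; Ki by Cheng-Prusoff.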

T1 sequence (P29274 whole entry): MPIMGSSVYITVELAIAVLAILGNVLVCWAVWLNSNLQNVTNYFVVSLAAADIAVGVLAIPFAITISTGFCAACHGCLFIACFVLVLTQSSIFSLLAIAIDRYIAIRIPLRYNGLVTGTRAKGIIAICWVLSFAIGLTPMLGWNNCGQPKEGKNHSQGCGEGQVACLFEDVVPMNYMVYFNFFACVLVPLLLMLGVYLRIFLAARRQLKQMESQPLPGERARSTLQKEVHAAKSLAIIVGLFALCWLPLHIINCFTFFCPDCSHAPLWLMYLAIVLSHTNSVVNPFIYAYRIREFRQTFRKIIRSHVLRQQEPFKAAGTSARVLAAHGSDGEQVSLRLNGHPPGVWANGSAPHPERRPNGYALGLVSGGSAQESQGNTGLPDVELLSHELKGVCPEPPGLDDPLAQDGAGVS
Chain of Adenosine receptors; A2a & A3 (Homo sapiens) (P29274 whole entry, looked up, one chain of several): as the sequence (P29274 whole entry) above

Row | Ki (Adenosine receptor A2a [1]) [nM] | inhibition (Adenosine receptor A2a [2]) [%] | Ki (Adenosine receptor A1) [nM] | Ratio [3] | Ki (Adenosine receptor A3 [4]) [nM] | IC50 (Adenosine receptor A3 [5]) [nM] | Ratio [6] | Structure (SMILES)
1 | > 1000 | 15 |  |  |  |  |  | CCNC(=O)[C@H]1OC(n2cnc3c(NC(=O)Nc4ccc(S(=O)(=O)N5CCCCC5)cc4)ncnc32)C(O)C1O (single isomer, unassigned)
2 | > 1000 | 15 | 350 | 25 | 14 |  |  | CCCN(CCC)S(=O)(=O)c1ccc(NC(=O)Nc2ncnc3c2ncn3C2O[C@H](C(=O)NCC)C(O)C2O)cc1 (single isomer, unassigned)
3 | > 1000 | 25 | 350 |  |  |  |  | CCNC(=O)[C@H]1OC(n2cnc3c(NC(=O)Nc4ccc(S(=O)(=O)NC5CCCCC5)cc4)ncnc32)C(O)C1O (single isomer, unassigned)
4 | 95.2 |  | 30.1 | 2.03 | 14.8 | 81 | 6.43 | CCNC(=O)[C@H]1O[C@@H](n2cnc3c(NC(=O)Nc4ccc(S(N)(=O)=O)cc4)ncnc32)C(O)C1O (single isomer, unassigned)
5 | > 1000 | 23 |  |  | 22 |  |  | CCNC(=O)[C@H]1OC(n2cnc3c(NC(=O)Nc4ccc(S(=O)(=O)N5CCCC5)cc4)ncnc32)C(O)C1O (single isomer, unassigned)
6 |  | 13 |  |  |  |  |  | CCNC(=O)[C@H]1OC(n2cnc3c(NC(=O)Nc4ccc(S(=O)(=O)N(C)C(C)C)cc4)ncnc32)C(O)C1O (single isomer, unassigned)
7 | > 1000 | 30 | 300 |  |  |  |  | CCNC(=O)[C@H]1OC(n2cnc3c(NC(=O)Nc4ccc(S(=O)(=O)NCc5ccccc5)cc4)ncnc32)C(O)C1O (single isomer, unassigned)
8 | > 1000 | 32 | 445 | 5.56 | 80 |  |  | CCCCCNS(=O)(=O)c1ccc(NC(=O)Nc2ncnc3c2ncn3C2O[C@H](C(=O)NCC)C(O)C2O)cc1 (single isomer, unassigned)
9 | > 1000 | 20 | 725 | 36.2 | 20 |  |  | CCNC(=O)[C@H]1OC(n2cnc3c(NC(=O)Nc4ccc(S(=O)(=O)N5CCOCC5)cc4)ncnc32)C(O)C1O (single isomer, unassigned)
10 | > 1000 | 34 | 280 |  |  |  |  | CCNC(=O)[C@H]1OC(n2cnc3c(NC(=O)Nc4ccc(S(=O)(=O)Nc5ccc(OC)cc5)cc4)ncnc32)C(O)C1O (single isomer, unassigned)
11 | > 1000 | 28 |  |  |  |  |  | CCNC(=O)[C@H]1OC(n2cnc3c(NC(=O)Nc4ccc(S(=O)(=O)N(CC)CC)cc4)ncnc32)C(O)C1O (single isomer, unassigned)
12 | > 1000 | 32 | 250 | 12.5 | 20 |  |  | CCNC(=O)[C@H]1OC(n2cnc3c(NC(=O)Nc4ccc(S(=O)(=O)NC(C)(C)C)cc4)ncnc32)C(O)C1O (single isomer, unassigned)
13 | > 1000 | 15 | 380 | 38 | 10 | 65 |  | C=CCN(CC=C)S(=O)(=O)c1ccc(NC(=O)Nc2ncnc3c2ncn3C2O[C@H](C(=O)NCC)C(O)C2O)cc1 (single isomer, unassigned)
14 | > 1000 | 21 | 280 |  |  |  |  | CCNC(=O)[C@H]1OC(n2cnc3c(NC(=O)Nc4ccc(S(=O)(=O)N(C)C)cc4)ncnc32)C(O)C1O (single isomer, unassigned)
15 | > 1000 | 31 | 240 | 7.5 | 35 |  |  | CCNC(=O)[C@H]1OC(n2cnc3c(NC(=O)Nc4ccc(S(=O)(=O)NC56CC7CC(CC(C7)C5)C6)cc4)ncnc32)C(O)C1O (single isomer, unassigned)
16 | > 1000 | 19 | 415 | 17.3 | 24 |  |  | CCNC(=O)[C@H]1OC(n2cnc3c(NC(=O)Nc4ccc(S(=O)(=O)NC5CCCC5)cc4)ncnc32)C(O)C1O (single isomer, unassigned)
17 | > 1000 | 31 | 290 | 11.6 | 25 |  |  | CCCNS(=O)(=O)c1ccc(NC(=O)Nc2ncnc3c2ncn3C2O[C@H](C(=O)NCC)C(O)C2O)cc1 (single isomer, unassigned)
18 | > 1000 | 34 | 250 | 10.9 | 23 |  |  | CCNC(=O)[C@H]1OC(n2cnc3c(NC(=O)Nc4ccc(S(=O)(=O)NCC)cc4)ncnc32)C(O)C1O (single isomer, unassigned)
19 | > 1000 | 10 |  |  | 10 | 42 |  | C=CCN(C)S(=O)(=O)c1ccc(NC(=O)Nc2ncnc3c2ncn3C2O[C@H](C(=O)NCC)C(O)C2O)cc1 (single isomer, unassigned)
20 | > 1000 | 17 | 250 | 13.2 | 19 |  |  | CCNC(=O)[C@H]1OC(n2cnc3c(NC(=O)Nc4ccc(S(=O)(=O)N5CC=CC5)cc4)ncnc32)C(O)C1O (single isomer, unassigned)

Row | Structure (SMILES) | Ki (Adenosine receptor A2a [1]) [nM] | inhibition (Adenosine receptor A2a [2]) [%] | Ki (Adenosine receptor A1) [nM] | Ratio [3] | Ki (Adenosine receptor A3 [4]) [nM] | IC50 (Adenosine receptor A3 [5]) [nM] | Ratio [6]
21 | CCNC(=O)[C@H]1OC(n2cnc3c(NC(=O)Nc4ccc(S(=O)(=O)N(CCCl)CCCl)cc4)ncnc32)C(O)C1O (single isomer, unassigned) | > 1000 | 27 | 730 | 31.7 | 23 |  | 
